The target of data set [1] is T1, c-MET (Homo sapiens, UniProt P08581). Nature of the data set: biochemical. It is filed as binding.
Data set [2] has as its system EBC-1 cells. The experiment in a line: Cell proliferation inhibition assay. It is filed as cell-based.
For data set [3], the target named is T1, c-MET. It is filed as cell-based. The conditions noted are these: Western blot, EBC-1 and Hs746T cells. (In general: A western blot detects proteins with antibodies after separation by electrophoresis.)
Another data set deals with Hs746T cells. The experiment in a line: Cell proliferation inhibition assay. It is filed as cell-based. The settings on record: Homo sapiens, 72 h, read-out: IC50 Hs746T, c-MET-sensitive, 72 h.
Another data set deals with A549 cells. Nature of the data set: Cell proliferation inhibition assay. The settings on record: Homo sapiens, A549, 72 h, read-out: IC50 A549. Type of data set: cell-based.
The next data set relates to HepG2 cells. The experiment in a line: Cell proliferation inhibition assay. It is filed as cell-based. The settings on record: Homo sapiens, HepG2, 72 h, read-out: IC50 HepG2.
In data set [4] the test system is EBC-1 cells. The experiment in a line: Cell apoptosis by flow cytometry. The conditions noted are these: 48 h. It is filed as cell-based.
Another data set has as its system EBC-1 xenograft tumors. The experiment in a line: EBC-1 xenograft tumor growth model. It is filed as in vivo, BALB/c nude mice. The conditions noted are these: 10 mg/kg, i.p., qd, 10 days. In a few lines: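 Six-week-old BALB/c nude mice (SPF) received 5 × 10^6 EBC-1 cells subcutaneously in the dorsal flank. At about 80 mm3 they were grouped and dosed at 10 mg/kg i.p. once daily for 10 days; vehicle was 10% DMSO/10% PEG300/5% Tween 80/75% H2O. Calipers and body weight were read every 2 days. V = L×W²/2, and TGI used median volumes. Tumors were weighed at the end, n = 6.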

Data set [5] in a line: Pharmacokinetic study in rats. Also noted: species or system Male Sprague–Dawley (SD) rats. The conditions noted are these: male, Sprague-Dawley, rat, in vivo, iv, 1 mg/kg, CL.

Results on four compounds are retold here after article PMC10326257 (Acta Pharmaceutica Sinica. B, 2023).

T1 sequence (P08581 25-1390): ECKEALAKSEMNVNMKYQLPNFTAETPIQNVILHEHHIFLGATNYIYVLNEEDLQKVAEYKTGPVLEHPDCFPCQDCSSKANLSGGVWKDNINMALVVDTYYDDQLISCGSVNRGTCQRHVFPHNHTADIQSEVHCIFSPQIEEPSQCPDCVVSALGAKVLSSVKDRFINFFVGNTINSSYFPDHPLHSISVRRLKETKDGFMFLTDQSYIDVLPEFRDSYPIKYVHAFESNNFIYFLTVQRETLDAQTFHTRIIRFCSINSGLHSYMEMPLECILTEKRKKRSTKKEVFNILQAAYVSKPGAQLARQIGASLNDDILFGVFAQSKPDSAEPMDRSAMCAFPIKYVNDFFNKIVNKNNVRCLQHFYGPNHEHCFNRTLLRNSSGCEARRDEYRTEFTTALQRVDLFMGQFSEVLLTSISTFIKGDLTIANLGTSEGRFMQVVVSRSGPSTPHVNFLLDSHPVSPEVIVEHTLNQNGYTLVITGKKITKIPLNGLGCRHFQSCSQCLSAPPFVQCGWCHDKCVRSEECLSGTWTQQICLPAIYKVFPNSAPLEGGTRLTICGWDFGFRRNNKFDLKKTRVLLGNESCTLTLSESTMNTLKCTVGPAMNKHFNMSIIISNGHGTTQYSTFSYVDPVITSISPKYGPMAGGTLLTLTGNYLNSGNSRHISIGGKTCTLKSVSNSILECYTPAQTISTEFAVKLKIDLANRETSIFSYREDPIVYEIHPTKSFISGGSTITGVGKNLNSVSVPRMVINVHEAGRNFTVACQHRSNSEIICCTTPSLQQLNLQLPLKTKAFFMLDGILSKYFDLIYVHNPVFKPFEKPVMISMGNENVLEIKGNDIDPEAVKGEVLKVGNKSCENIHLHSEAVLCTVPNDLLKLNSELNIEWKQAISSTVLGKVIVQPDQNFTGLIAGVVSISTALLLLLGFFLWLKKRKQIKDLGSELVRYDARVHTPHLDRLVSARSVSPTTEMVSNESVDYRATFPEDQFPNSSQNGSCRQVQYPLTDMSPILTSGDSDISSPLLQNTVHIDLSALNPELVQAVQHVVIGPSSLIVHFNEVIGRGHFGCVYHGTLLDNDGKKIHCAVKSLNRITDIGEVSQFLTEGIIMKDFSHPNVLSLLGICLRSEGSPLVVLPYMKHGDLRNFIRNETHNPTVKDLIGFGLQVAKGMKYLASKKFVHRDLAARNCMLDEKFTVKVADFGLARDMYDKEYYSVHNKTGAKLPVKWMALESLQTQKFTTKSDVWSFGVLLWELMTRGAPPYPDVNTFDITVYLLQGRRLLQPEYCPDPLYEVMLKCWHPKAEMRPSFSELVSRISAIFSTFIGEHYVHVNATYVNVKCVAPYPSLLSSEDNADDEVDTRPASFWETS

With `CN1C(=O)CCC(N2C(=O)c3ccc(N4CCN(C(=O)CN5CCC(COc6cnc(-c7cccc(Cn8nc(-c9cccc(C#N)c9)ccc8=O)c7)nc6)CC5)CC4)cc3C2=O)C1=O` (centres unmarked) [D16], the Kd (commonly a measure of binding affinity in units of concentration) on c-MET [1] was 345 nM. Besides, on c-MET [1] (ratio of Kd to D15), the “binding affinity, fold weaker than D15” value was 2 fold. In addition, the “inhibition of cell proliferation, fold weaker than D15” value with EBC-1 cells [2] (EBC-1 and Hs746T cells) is “approximately 10 fold”. Moreover, the c-MET degradation effect entry on c-MET [3] is on record as “no degradation effect”.

As to `CN1CCC(COc2cnc(-c3cccc(Cn4nc(-c5cccc(C#N)c5)ccc4=O)c3)nc2)CC1` [Tepotinib], the IC50 – broadly, the concentration that gives 50% inhibition – in the data set with EBC-1 cells [2] (Homo sapiens, EBC-1, 72 h, read-out: IC50 EBC-1) is 1.32 ± 0.39 nM; with Hs746T cells it was 2.63 ± 0.72 nM; in the data set on A549 cells it was 277 ± 59 nM; in the data set with HepG2 cells, 476 ± 45 nM. Also, the apoptosis rate is listed as 39.3% with EBC-1 cells [4] (EBC-1, 10 nmol/L) and 59.4% in the data set with EBC-1 cells [4] (EBC-1, 100 nmol/L). Besides, the “tumor growth inhibition (TGI%)” value in the data set on EBC-1 xenograft tumors turned out to be 71.9%. Moreover, the clearance – broadly, a measure of how efficiently the substance is removed, as volume per time – in [5] is 70 mL/min/kg.

As for `O=C1CCC(N2C(=O)c3ccccc3C2=O)C(=O)N1` (centres unmarked) [Thalidomide], the c-MET degradation effect entry at c-MET [3] was “none”.

In turn, `N#Cc1cccc(-c2ccc(=O)n(Cc3cccc(-c4ncc(OCC5CCNCC5)cn4)c3)n2)c1` [compound 6] returned a Kd at c-MET [1] of 9.97 nM.
